Measurements: ChEMBL document CHEMBL1140715, “Structure-activity relationships of novel iron chelators for the treatment of iron overload disease: the methyl pyrazinylketone isonicotinoyl hydrazone series” (J Med Chem, 2008)

What was measured:
[1] = Antiproliferative activity against human […] cells by MTT assay; type: cell-based
In short: (§1)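 MTT assay of cell proliferation; MTT colour formation directly proportional to viable cell number counted by Trypan blue staining. IC50 reported as mean ± SD of three experiments.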

[2] = Induction of intracellular iron mobilization in human […] cells relative to control; type: functional; set-up: concentration or dose not given beside the values
In short: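 SK-N-MC cells prelabeled with 59Fe-Tf (0.75 µM) for 3 h at 37 °C, washed four times with ice-cold PBS, then incubated with chelator (50 µM) for 3 h at 37 °C. Released 59Fe in medium and cell pellet counted by γ-scintillation. Mean ± SD, three experiments, triplicate determinations.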

MRC5 = assay: Antiproliferative activity against human MRC5 cells by MTT assay; type: cell-based; in short: as §1
[3] = Partition coefficient, log P of the compound; type: physicochemical; conditions: octanol/water
In short: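 Octanol–water partition coefficient measured spectrophotometrically.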

logP [3] | SMILES | IC50 [1] | Activity [2] | IC50 (MRC5)
 | O=C(NN=C(c1ccccn1)c1ccccn1)c1ccccc1 | 3.04 µM |  | 
2 | C/C(=N\NC(=O)c1ccc(C(F)(F)F)cc1)c1cnccn1 | 1.16 µM | 31% | 2.09 µM
 | O=C(N/N=C/c1ccccn1)c1ccccc1 | 19.2 µM |  | 
 | O=C(N/N=C/c1ccccn1)c1ccc(O)cc1 | > 80 µM |  | 
 | Nc1ccc(C(=O)N/N=C/c2ccccn2)cc1 | > 80 µM |  | 
1.9 | C/C(=N\NC(=O)c1ccc(O)cc1)c1cnccn1 | 16.8 µM | 39% | > 80 µM
1.3 | C/C(=N\NC(=O)c1ccc(N)cc1)c1cnccn1 | 58.8 µM | 34% | > 80 µM
2.9 | C/C(=N\NC(=O)c1ccc(Br)cc1)c1cnccn1 | 1.22 µM | 31% | 2.94 µM
2.1 | C/C(=N\NC(=O)c1ccc([N+](=O)[O-])cc1)c1cnccn1 | 1.39 µM | 31% | 2.87 µM
 | O=C(NN=C(c1ccccn1)c1ccccn1)c1cccc(Br)c1 | 0.24 µM |  | 
 | O=C(NN=C(c1ccccn1)c1ccccn1)c1ccc([N+](=O)[O-])cc1 | 0.26 µM |  | 
 | O=C(NN=C(c1ccccn1)c1ccccn1)c1ccc(C(F)(F)F)cc1 | 0.24 µM |  | 
 | O=C(N/N=C/c1ccccn1)c1ccc([N+](=O)[O-])cc1 | 35.5 µM |  | 
 | O=C(N/N=C/c1ccccn1)c1cccs1 | 22.7 µM |  | 
 | CN(C)C(=S)NN=C(c1ccccn1)c1ccccn1 | 0.001 µM |  | 
 | O=C(N/N=C/c1c(O)ccc2ccccc12)c1ccncc1 | 0.83 µM | 44% | 
2.9 | C/C(=N\NC(=O)c1cccc(Br)c1)c1cnccn1 | 1.15 µM | 31% | 3.12 µM
 | O=C(NN=C(c1ccccn1)c1ccccn1)c1ccc(Br)cc1 | 0.3 µM |  | 
 | O=C(N/N=C/c1ccccn1)c1ccc(Br)cc1 | 17.7 µM |  | 
 | O=C(N/N=C/c1ccccn1)c1ccc(C(F)(F)F)cc1 | 22.4 µM |  | 
 | O=C(N/N=C/c1ccccn1)c1ccncc1 | > 80 µM |  | 
 | CC(=O)N(O)CCCCCNC(=O)CCC(=O)N(O)CCCCCNC(=O)CCC(=O)N(O)CCCCCN [DEFEROXAMINE] | 12.1 µM | 16% | 
1.9 | C/C(=N\NC(=O)c1ccccc1)c1cnccn1 [METHYL PYRAZINYLKETONE BENZOYL HYDRAZONE] | 3.62 µM | 31% | 7.04 µM
1.2 | C/C(=N\NC(=O)c1ccncc1)c1cnccn1 [METHYL PYRAZINYLKETONE ISONICOTINOYL HYDRAZONE] | 5.79 µM | 31% | 25.2 µM
2.6 | C/C(=N\NC(=O)c1cccs1)c1cnccn1 [METHYL PYRAZINYLKETONE THIOPHENECARBOXYL HYDRAZONE] | 2.13 µM | 31% | 5.54 µM
 | Cc1ncc(CO)c(/C=N/NC(=O)c2ccncc2)c1O [PYRIDOXAL ISONICOTINOYL HYDRAZONE] |  | 40% | 
 | NC(=S)N/N=C/c1ncccc1N [TRIAPINE] | 0.66 µM |  | 
